Data: PubChem BioAssay AID493213 (Broad Institute, 2011)
Several values for one entry are separate records, joined by “and”; a condition that tells them apart may be missing. Equal values may be shown once. Activity calls are given as the source filed them.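 How the source made its calls: active means dose response lowering luminescence by over half the proteasome blocker control effect, potency within ten times top dose; inactive means change in the opposite direction, plus the rest.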

Test system: not listed separately
Assay: cellular proteasome inhibitors – cell-based, luminescence, U2OS, dry powder, set 3, counter-screen for HIF activator project, dose response (AID 493213)
Settings: U2OS proteasome chymotrypsin-like activity, Proteasome-Glo luminescence; at 38 µM (top of the series)
Procedure, shortened: (§1)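 System: U2OS cells; compound: 8-point 3-fold series; repeats: duplicates; schedule: 24 h plating, 4 h compound, 2 h reagent; measured by: Proteasome-Glo luminescence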

Row | SMILES | activity change, negative = inhibition
1 | c1ccc(-c2nnc(-c3ccccn3)nc2N2CCC(C3CCCCC3)C2)cc1 (configuration not stated) | 51.6% (inactive)
2 | COc1ccccc1N1CCN(Cc2ccc(O)c3ncccc23)CC1 | 27.2% (inactive)
3 | Cc1cccc(Nc2nc(-c3ccccn3)nnc2-c2ccccc2)n1 | -11.6% (inactive)
4 | c1ccc(-c2nnc(-c3ccccn3)nc2N2CCC(N3CCOCC3)CC2)cc1 | 16.5% (inactive)
5 | c1ccc(-c2ccc(CNc3nc(-c4ccccn4)nnc3-c3ccccc3)cc2)cc1 | 22% (inactive)
6 | c1ccc(-c2nnc(-c3ccccn3)nc2NCc2ccccn2)cc1 | 1.56% (inactive)
7 | CN1CCN(C(=O)c2cc(-c3ccccc3)on2)CC1 | -34.5% (inactive)
8 | c1ccc(-c2nnc(-c3ccccn3)nc2N2CCC(c3ccccc3)C2)cc1 (configuration not stated) | -6.19% (inactive)
9 | c1ccc(CNc2nc(-c3ccccn3)nnc2-c2ccccc2)cc1 | 25.8% (inactive)
10 | OCC1CCN(Cc2ccc(O)c3ncccc23)CC1 | 51.9% (inactive)
11 | O=C(c1cc(-c2ccccc2)on1)N1CCC(N2CCOCC2)CC1 | -8.89% (inactive)
12 | c1ccc(-c2csc(Nc3nc(-c4ccccn4)nnc3-c3ccccc3)n2)cc1 | -8.99% (inactive)
13 | CN(C)c1nc(-c2ccccn2)nnc1-c1ccccc1 | 10.9% (inactive)
14 | O=C(Nc1nnc(-c2ccccc2)s1)c1cc(-c2ccccc2)on1 | -5.17% (inactive)
15 | c1ccc(-c2nnc(-c3ccccn3)nc2NCC2CC2)cc1 | -6.55% (inactive)
16 | c1ccc(-c2nnc(-c3ccccn3)nc2NCC2CCOCC2)cc1 | 6.73% (inactive)
17 | COc1ccc(CNc2nc(-c3ccccn3)nnc2-c2ccccc2)cc1 | 53.2% (inactive)
18 | CC(C)(C)c1ccc(CNc2nc(-c3ccccn3)nnc2-c2ccccc2)cc1 | 37.7% (inactive)
19 | Cc1ccc(CNc2nc(-c3ccccn3)nnc2-c2ccccc2)cc1 | 14.3% (inactive)
20 | c1ccc(-c2cccc(CNc3nc(-c4ccccn4)nnc3-c3ccccc3)c2)cc1 | 26.9% (inactive)
21 | Oc1ccc(CN2CCc3ccccc3C2)c2cccnc12 | 65.3% (inactive) and 46.7% (inactive)
22 | CC(C)(C)CCNc1nc(-c2ccccn2)nnc1-c1ccccc1 | 145% (inactive) and 67.4% (inactive)

Row | SMILES | activity change, negative = inhibition
23 | Clc1cccc(CNc2nc(-c3ccccn3)nnc2-c2ccccc2)c1 | 46.4% (inactive)
24 | N#CC1(c2ccccc2)CCN(Cc2ccc(O)c3ncccc23)CC1 | 48.4% (inactive)
25 | Cn1c(-c2ccccc2)cnc1Nc1nc(-c2ccccn2)nnc1-c1ccccc1 | 6.25% (inactive)
26 | OCC1CCN(c2nc(-c3ccccn3)nnc2-c2ccccc2)CC1 | 6.32% (inactive)
27 | c1ccc(-c2nnc(-c3ccccn3)nc2NCC2CCCCC2)cc1 | 49.9% (inactive)
28 | O=C(NCCN1CCOCC1)c1cc(-c2ccccc2)on1 | -26.6% (inactive)
29 | C[C@H](Nc1nc(-c2ccccn2)nnc1-c1ccccc1)C1CCCCC1 | 72.6% (inactive)
30 | c1ccc(-c2nnc(-c3ccccn3)nc2Nc2cnc3ccccc3n2)cc1 | -2.5% (inactive)
31 | OCCCNc1nc(-c2ccccn2)nnc1-c1ccccc1 | -5.89% (inactive)
32 | c1ccc(-c2nnc(Nc3nc(-c4ccccn4)nnc3-c3ccccc3)s2)cc1 | -5.61% (inactive)
33 | CN1CCN(c2nc(-c3ccccn3)nnc2-c2ccccc2)CC1 | 20.7% (inactive)
34 | c1ccc(-c2nnc(-c3ccccn3)nc2N2CCN(c3ccncc3)CC2)cc1 | 10.3% (inactive)
35 | c1ccc(-c2nnc(-c3ccccn3)nc2NCCCN2CCOCC2)cc1 | 6.94% (inactive)
36 | Cc1ccc(NC(=O)c2cc(-c3ccccc3)on2)cn1 | 14.5% (inactive)
37 | c1ccc(-c2nnc(-c3ccccn3)nc2Nc2nc3ccccc3s2)cc1 | 28.5% (inactive)
38 | c1ccc(-c2nnc(-c3ccccn3)nc2NCc2cccnc2)cc1 | 14.6% (inactive)
39 | Cn1c(-c2ccccc2)cnc1NC(=O)c1cc(-c2ccccc2)on1 | -10.3% (inactive)
40 | O=C(c1cc(-c2ccccc2)on1)N1CCC(CO)CC1 | -22.3% (inactive)
41 | CC(Nc1nc(-c2ccccn2)nnc1-c1ccccc1)c1ccccc1 (configuration not stated) | 22.8% (inactive)
42 | Oc1ccc(CN2CCC(Cc3ccccc3)CC2)c2cccnc12 | 30.7% (inactive)
43 | Cc1ccc(Nc2nc(-c3ccccn3)nnc2-c2ccccc2)cn1 | -25% (inactive)
44 | C[C@@H](Nc1nc(-c2ccccn2)nnc1-c1ccccc1)C1CCCCC1 | 133% (inactive)

Row | SMILES | activity change, negative = inhibition
45 | O=C(NCCCn1ccnc1)c1cc(-c2ccccc2)on1 | 9.43% (inactive)
46 | O=C(Nc1cnc2ccccc2c1)c1cc(-c2ccccc2)on1 | -16.4% (inactive)
47 | CC(C)(C)OC(=O)N1CCN(Cc2ccc(O)c3ncccc23)CC1 | 3.79% (inactive)
48 | O=C(NCCN1CCCCC1)c1cc(-c2ccccc2)on1 | -24.8% (inactive)
49 | Cc1ccccc1CNC(=O)c1cc(-c2ccccc2)on1 | -46.6% (inactive)
50 | C=CCNc1nc(-c2ccccn2)nnc1-c1ccccc1 | 4.88% (inactive)
51 | O=C(NCCCN1CCOCC1)c1cc(-c2ccccc2)on1 | -24.4% (inactive)
52 | Cc1ccccc1CNc1nc(-c2ccccn2)nnc1-c1ccccc1 | 29.7% (inactive)
53 | c1ccc(-c2nnc(-c3ccccn3)nc2NCCc2ccccn2)cc1 | 16.8% (inactive)
54 | COc1cccc(CNc2nc(-c3ccccn3)nnc2-c2ccccc2)c1 | 36.9% (inactive)
55 | Oc1ccc(CNC2CCc3ccccc32)c2cccnc12 (configuration not stated) | 81.7% (inactive)
56 | O=C(NCc1ccccc1)c1cc(-c2ccccc2)on1 | -23.1% (inactive)
57 | Cc1cccc(CNc2nc(-c3ccccn3)nnc2-c2ccccc2)c1 | 45.1% (inactive)
58 | C[C@@H](Nc1nc(-c2ccccn2)nnc1-c1ccccc1)c1ccccc1 | 79.4% (inactive)
59 | O=C(NCC1CCCCC1)c1cc(-c2ccccc2)on1 | -23.5% (inactive)
60 | O=C(Nc1ncc(-c2ccccc2)o1)c1cc(-c2ccccc2)on1 | -53.8% (inactive)
61 | Cc1ccc(CNc2nc(-c3ccccn3)nnc2-c2ccccc2)cc1C | 76.7% (inactive)
62 | CC1CN(Cc2ccc(O)c3ncccc23)CC(C)O1 (configuration not stated) | 12% (inactive)
63 | c1ccc(CCNc2nc(-c3ccccn3)nnc2-c2ccccc2)cc1 | 43.3% (inactive)
64 | Cn1c(NC(=O)c2cc(-c3ccccc3)on2)nc2ccccc21 | -1.13% (inactive)
65 | Oc1ccc(CN2CCC3CCCCC3C2)c2cccnc12 (configuration not stated) | 26.7% (inactive)
66 | Oc1ccc(CNC2Cc3ccccc3C2)c2cccnc12 | 26.4% (inactive)

Test system: U2OS proteasome chymotrypsin-like activity, Proteasome-Glo luminescence
Assay: as above
Settings: not given
Procedure, shortened: as §1

Row | SMILES | AC50
67 | O=C(NCC1CC1)c1cc(-c2ccccc2)on1 | 33.7 µM
68 | Cc1cccc(NC(=O)c2cc(-c3ccccc3)on2)n1 | 17.3 µM
69 | O=C(c1cc(-c2ccccc2)on1)N1CCN(c2ccncc2)CC1 | 2.52 µM
70 | O=C(Nc1ccc2ccccc2n1)c1cc(-c2ccccc2)on1 | 29.1 µM
71 | c1ccc(-c2cnc(Nc3nc(-c4ccccn4)nnc3-c3ccccc3)s2)cc1 | 2.42 µM
72 | CC(C)(C)CCNC(=O)c1cc(-c2ccccc2)on1 | 36.5 µM
73 | Cc1cccc(CNC(=O)c2cc(-c3ccccc3)on2)c1 | 39.4 µM
74 | O=C(NCCCO)c1cc(-c2ccccc2)on1 | 3.88 µM
75 | CCCCNC(=O)c1cc(-c2ccccc2)on1 | 21.5 µM
76 | O=C(Nc1ncc2ccccc2n1)c1cc(-c2ccccc2)on1 | 28.1 µM
77 | CN(C)CCNC(=O)c1cc(-c2ccccc2)on1 | 33.4 µM
